Active and inactive are the calls of the source. The rule behind the calls is not given here.
Key:
NCI-H23 = assay: Cytotoxicity against human NCI-H23 assessed as growth inhibition at 10 uM by NCI protocol relative to control; format: functional; details: read-out: GI
Procedure, shortened: (§1)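 Run by NCI as a single-dose screen at 10 μM across the sixty-cell-line panel, which covers nine human tumour tissue types. The read-out is percent growth inhibition of treated cells relative to untreated cells.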

NCI-H460 = assay: Cytotoxicity against human NCI-H460 assessed as growth inhibition at 10 uM by NCI protocol relative to control; format: functional; details: read-out: GI; procedure, shortened: as §1
OVCAR-3 = assay: Cytotoxicity against human OVCAR-3 assessed as growth inhibition at 10 uM by NCI protocol relative to control; format: functional; details: read-out: GI; procedure, shortened: as §1
786-0 = assay: Cytotoxicity against human 786-0 assessed as growth inhibition at 10 uM by NCI protocol relative to control; format: functional; details: read-out: GI; procedure, shortened: as §1
U-251 = assay: Cytotoxicity against human U251 assessed as growth inhibition at 10 uM by NCI protocol relative to control; format: functional; details: read-out: GI
Procedure, shortened: (§2)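 Run by the NCI under its standard protocol: one dose of 10 μM against a sixty-line panel from nine human tumour tissues. Result given as percent growth inhibition of treated cells relative to untreated cells.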

SW-620 = assay: Cytotoxicity against human SW-620 assessed as growth inhibition at 10 uM by NCI protocol relative to control; format: functional; details: read-out: GI; procedure, shortened: as §2
SF-268 = assay: Cytotoxicity against human SF-268 assessed as growth inhibition at 10 uM by NCI protocol relative to control; format: functional; details: read-out: GI; procedure, shortened: as §1
HL-60 = assay: Cytotoxicity against human HL60 assessed as growth inhibition at 10 uM by NCI protocol relative to control; format: functional; details: read-out: GI; procedure, shortened: as §1
SNB-19 = assay: Cytotoxicity against human SNB-19 assessed as growth inhibition at 10 uM by NCI protocol relative to control; format: functional; details: read-out: GI; procedure, shortened: as §2
DU-145 = assay: Cytotoxicity against human DU-145 assessed as growth inhibition at 10 uM by NCI protocol relative to control; format: functional; details: read-out: GI; procedure, shortened: as §1
UACC-257 = assay: Cytotoxicity against human UACC-257 assessed as growth inhibition at 10 uM by NCI protocol relative to control; format: functional; details: read-out: GI; procedure, shortened: as §2
MCF7 = assay: Cytotoxicity against human MCF7 assessed as growth inhibition at 10 uM by NCI protocol relative to control; format: functional; details: read-out: GI; procedure, shortened: as §1
MDA-MB-231 = assay: Cytotoxicity against human MDA-MB-231 assessed as growth inhibition at 10 uM by NCI protocol relative to control; format: functional; details: read-out: GI; procedure, shortened: as §1
T47D [1] = assay: Cytotoxicity against human T47D cells assessed as reduction in cell viability after 3 hrs by MTT assay
RPMI-8226 = assay: Cytotoxicity against human RPMI-8226 assessed as growth inhibition at 10 uM by NCI protocol relative to control; format: functional; details: read-out: GI; procedure, shortened: as §1
CCRF-CEM = assay: Cytotoxicity against human CCRF-CEM assessed as growth inhibition at 10 uM by NCI protocol relative to control; format: functional; details: read-out: GI; procedure, shortened: as §1
SK-MEL-5 = assay: Cytotoxicity against human SK-MEL-5 assessed as growth inhibition at 10 uM by NCI protocol relative to control; format: functional; details: read-out: GI; procedure, shortened: as §1
A498 = assay: Cytotoxicity against human A498 assessed as growth inhibition at 10 uM by NCI protocol relative to control; format: functional; details: read-out: GI; procedure, shortened: as §1
MDA-MB-468 = assay: Cytotoxicity against human MDA-MB-468 assessed as growth inhibition at 10 uM by NCI protocol relative to control; format: functional; details: read-out: GI; procedure, shortened: as §1
K562 = assay: Cytotoxicity against human K-562 assessed as growth inhibition at 10 uM by NCI protocol relative to control; format: functional; details: read-out: GI; procedure, shortened: as §1
Malme-3M = assay: Cytotoxicity against human MALME-3M assessed as growth inhibition at 10 uM by NCI protocol relative to control; format: functional; details: read-out: GI; procedure, shortened: as §1
UACC-62 = assay: Cytotoxicity against human UACC-62 assessed as growth inhibition at 10 uM by NCI protocol relative to control; format: functional; details: read-out: GI; procedure, shortened: as §2
SR = assay: Cytotoxicity against human SR assessed as growth inhibition at 10 uM by NCI protocol relative to control; format: functional; details: read-out: GI; procedure, shortened: as §2
PC-3 = assay: Cytotoxicity against human PC3 assessed as growth inhibition at 10 uM by NCI protocol relative to control; format: functional; details: read-out: GI; procedure, shortened: as §1
ACHN = assay: Cytotoxicity against human ACHN assessed as growth inhibition at 10 uM by NCI protocol relative to control; format: functional; details: read-out: GI; procedure, shortened: as §1
OVCAR-4 = assay: Cytotoxicity against human OVCAR-4 assessed as growth inhibition at 10 uM by NCI protocol relative to control; format: functional; details: read-out: GI; procedure, shortened: as §1
HOP-92 = assay: Cytotoxicity against human HOP-92 assessed as growth inhibition at 10 uM by NCI protocol relative to control; format: functional; procedure, shortened: as §1
HT-29 = assay: Cytotoxicity against human HT29 assessed as growth inhibition at 10 uM by NCI protocol relative to control; format: functional; details: read-out: GI; procedure, shortened: as §1
NCI-H322M = assay: Cytotoxicity against human NCI-H322M assessed as growth inhibition at 10 uM by NCI protocol relative to control; format: functional; details: read-out: GI; procedure, shortened: as §1
MOLT-4 = assay: Cytotoxicity against human MOLT-4 assessed as growth inhibition at 10 uM by NCI protocol relative to control; format: functional; details: read-out: GI; procedure, shortened: as §1
IGROV-1 = assay: Cytotoxicity against human IGROVI assessed as growth inhibition at 10 uM by NCI protocol relative to control; format: functional; details: read-out: GI; procedure, shortened: as §1
M14 = assay: Cytotoxicity against human M14 assessed as growth inhibition at 10 uM by NCI protocol relative to control; format: functional; details: read-out: GI; procedure, shortened: as §1
HCT-15 = assay: Cytotoxicity against human HCT-15 assessed as growth inhibition at 10 uM by NCI protocol relative to control; format: functional; details: read-out: GI; procedure, shortened: as §1
SF-295 = assay: Cytotoxicity against human SF-295 assessed as growth inhibition at 10 uM by NCI protocol relative to control; format: functional; details: read-out: GI; procedure, shortened: as §1
NCI/ADR-RES = assay: Cytotoxicity against human NCl/ADR-RES assessed as growth inhibition at 10 uM by NCI protocol relative to control; format: functional; details: read-out: GI; procedure, shortened: as §1
T47D [2] = assay: Cytotoxicity against human T-47D assessed as growth inhibition at 10 uM by NCI protocol relative to control; format: functional; details: read-out: GI; procedure, shortened: as §2
NCI-H226 = assay: Cytotoxicity against human NCI-H226 assessed as growth inhibition at 10 uM by NCI protocol relative to control; format: functional; details: read-out: GI; procedure, shortened: as §1
RXF 393 = assay: Cytotoxicity against human RXF 393 assessed as growth inhibition at 10 uM by NCI protocol relative to control; format: functional; details: read-out: GI; procedure, shortened: as §1
LOX IMVI = assay: Cytotoxicity against human LOX IMVI assessed as growth inhibition at 10 uM by NCI protocol relative to control; format: functional; details: read-out: GI; procedure, shortened: as §1
SK-MEL-28 = assay: Cytotoxicity against human SK-MEL-28 assessed as growth inhibition at 10 uM by NCI protocol relative to control; format: functional; details: read-out: GI; procedure, shortened: as §1
SK-MEL-2 = assay: Cytotoxicity against human SK-MEL-2 assessed as growth inhibition at 10 uM by NCI protocol relative to control; format: functional; details: read-out: GI; procedure, shortened: as §1
OVCAR-8 = assay: Cytotoxicity against human OVCAR-8 assessed as growth inhibition at 10 uM by NCI protocol relative to control; format: functional; details: read-out: GI; procedure, shortened: as §1

O=C(CN1CCN(c2cc(=O)n(-c3ccccc3)c3ccccc23)CC1)Nc1nc(-c2ccc(Cl)cc2)cs1
inhibition of growth at 10 µM (NCI-H23): 50.2%
inhibition of growth at 10 µM (NCI-H460): 45.2%
inhibition of growth at 10 µM (OVCAR-3): 32.9%
inhibition of growth at 10 µM (786-0): 32.4%
inhibition of growth at 10 µM (U-251): 36.2%
inhibition of growth at 10 µM (SW-620): 25.7%
inhibition of growth at 10 µM (SF-268): 45.5%
inhibition of growth at 10 µM (HL-60): 73.8%
inhibition of growth at 10 µM (SNB-19): 36%
inhibition of growth at 10 µM (DU-145): 38.4%
inhibition of growth at 10 µM (UACC-257): 72%
inhibition of growth at 10 µM (MCF7): 79.9%
inhibition of growth at 10 µM (MDA-MB-231): 25.3%
IC50 (T47D [1]): 30.2 µM
inhibition of growth at 10 µM (RPMI-8226): 63.3%
inhibition of growth at 10 µM (CCRF-CEM): 49.3%
inhibition of growth at 10 µM (SK-MEL-5): 94.9%
inhibition of growth at 10 µM (A498): 59.2%
inhibition of growth at 10 µM (MDA-MB-468): 90.4%
inhibition of growth at 10 µM (K562): 75.8%
inhibition of growth at 10 µM (Malme-3M): 44.9%
inhibition of growth at 10 µM (UACC-62): 38.5%
inhibition of growth at 10 µM (SR): 43.2%
inhibition of growth at 10 µM (PC-3): 65%
inhibition of growth at 10 µM (ACHN): 44.9%
inhibition of growth at 10 µM (OVCAR-4): 80.3%
growth inhibition (GI) (HOP-92): inactive
inhibition of growth at 10 µM (HT-29): 36.2%
inhibition of growth at 10 µM (NCI-H322M): 10.9%
inhibition of growth at 10 µM (MOLT-4): 71%
inhibition of growth at 10 µM (IGROV-1): 34.5%
inhibition of growth at 10 µM (M14): 50.2%
inhibition of growth at 10 µM (HCT-15): 60.3%
inhibition of growth at 10 µM (SF-295): 37.4%
inhibition of growth at 10 µM (NCI/ADR-RES): 45.1%
inhibition of growth at 10 µM (T47D [2]): 75.7%
inhibition of growth at 10 µM (NCI-H226): 52.6%
inhibition of growth at 10 µM (RXF 393): 33%
inhibition of growth at 10 µM (LOX IMVI): 41.6%
inhibition of growth at 10 µM (SK-MEL-28): 30.8%
inhibition of growth at 10 µM (SK-MEL-2): 24.4%
inhibition of growth at 10 µM (OVCAR-8): 40.6%
